The source made the active and inactive calls. The calls are words filed in the database; no cut-off is given here. Bounds are passed on as bounds.

The test system of assay [1] is DLD-1. Briefly: Cytotoxicity against human DLD1 cells. The class given is functional, cell-based.
In the next assay the test system is HeLa. Briefly: Cytotoxicity against human HeLa cells. The format is functional, cell-based.
In assay [2] the test system is DLD-1. Briefly: Activation of death-receptor 5 expression in human DLD-1/ SacI cells at 35.0 uM by luciferase assay relative to control. The format is functional. The procedure, abridged: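 DLD-1 human colon cancer cells stably carrying pDR5/SacI (human DR5 promoter–luciferase) plated at 2 × 10^5 cells/well in RPMI with 10% FBS, 24 h at 37 °C, 5% CO2, then exposed 24 h to compound (tested at 17.5 and 35.0 µM). Lysed, luciferase substrate added, luminescence read; activity as relative light intensity versus EtOH-treated control cells; luteolin 17.5 µM positive control; n = 3.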

Assay [3] has as its system DLD-1. Briefly: Activation of death-receptor 5 expression in human DLD-1/ SacI cells at 17.5 uM by luciferase assay relative to control. The format is functional, cell-based. An outline of the steps:
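DLD-1/SacI (human colon cancer line stably carrying human DR5 promoter–luciferase construct) seeded in RPMI with 10% FBS, 24 h at 37 °C, 5% CO2. Treated with samples (17.5 and 35.0 µM) 24 h. Lysed, luciferase substrate added, luminescence read. Activity expressed as light intensity relative to EtOH-treated control cells. Luteolin 17.5 µM as positive control. Means, n = 3 ± SD.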

Take `COc1cc(-c2coc3c4c(cc(O)c3c2=O)OC(C)(C)C=C4)c(OC)cc1O`: the IC50 in the assay with DLD-1 [1] and in the assay on HeLa was greater than 25 µM each time. This compound came in with a Fold change in the assay with DLD-1 [2] of 2.4.

Turning to `Oc1cc(O)c2c(c1)O[C@H](c1ccc(O)c(O)c1)[C@H](O)C2` [(-)-EPICATECHIN], the IC50 with DLD-1 [1] and in the assay on HeLa was greater than 25 µM in each case.

As to `COc1cc(-c2coc3cc(O)cc(O)c3c2=O)c(OC)cc1OCC=C(C)C` [BRANDISIANIN A], the 50% inhibitory concentration (IC50) in the assay with DLD-1 [1] and in the assay on HeLa was greater than 25 µM throughout.

As for `C=C(C)[C@H]1Cc2c(cc(O)c3c(=O)c(-c4cc(OC)c(O)cc4OC)coc23)O1` [BRANDISIANIN B], the IC50 – broadly, the concentration that inhibits the measured activity by half – is greater than 25 µM in the assay on DLD-1 [1] and 9.7 µM with HeLa.

As for `COc1cc(-c2coc3c(CC=C(C)C)c(O)cc(O)c3c2=O)c(OC)cc1O` [BRANDISIANIN C], the IC50 was greater than 25 µM in the assay with DLD-1 [1] and 19.1 µM in the assay on HeLa.

As for `COc1cc(-c2coc3c4c(cc(O)c3c2=O)O[C@@](C)(CO)C=C4)c(OC)cc1O` [BRANDISIANIN D], the IC50 in the assay on DLD-1 [1] and in the assay with HeLa was greater than 25 µM each time. Moreover, in the assay with DLD-1 [2], the Fold change is reported as 3. Besides, in the assay with DLD-1 [3], the outcome was Active.

As to `COc1cc(-c2coc3c(C/C=C(\C)CO)c(O)cc(O)c3c2=O)c(OC)cc1O` [BRANDISIANIN E], the values for the concentration for half-maximal inhibition (IC50) with DLD-1 [1] and with HeLa were greater than 25 µM and 21.7 µM, respectively.

As to `COc1cc2c(cc1O)[C@@H]1Oc3c(cc(OC)c(OC)c3O)[C@@H]1CO2` [BRANDISIANIN F], the IC50 in the assay on DLD-1 [1] and with HeLa was greater than 25 µM each time.

`O=C1C[C@@H](c2ccc(O)cc2)Oc2cc(O)cc(O)c21` [NARINGENIN]: the IC50 with DLD-1 [1] and with HeLa was greater than 25 µM each time.

In the case of `COc1cc(-c2coc3cc(O)cc(O)c3c2=O)c(OC)cc1O` [OLIBERGIN A], the IC50 with DLD-1 [1] and in the assay on HeLa was greater than 25 µM in each case.

Take `COc1cc(-c2coc3cc(O)c(CC=C(C)C)c(O)c3c2=O)c(OC)cc1O` [VIRIDIFLORIN]: the IC50 with DLD-1 [1] and in the assay on HeLa was greater than 25 µM each time.

Source of the values: ChEMBL document CHEMBL1141431, “Brandisianins A-F, isoflavonoids isolated from Millettia brandisiana in a screening program for death-receptor expression enhancement activity” (J Nat Prod, 2007).
